The list is not random: actives were taken first. Their share in the collection is about 3.3%.
SENP6 block – SENP6 protease inhibitors, primary screen, biochemical, luminescence, uHTS. Recombinant SENP6 catalytic domain, aminoluciferin luminescence. hit rate 1.8% among 330,000. inhibition, % at 10 µM;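 active means inhibition above about 50% at the single tested dose, limit read from the data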;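 further: plate controls were DMSO wells with enzyme for no effect and DMSO wells lacking enzyme for full effect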
Target sequence (Q9GZR1 628-1112 limits assumed): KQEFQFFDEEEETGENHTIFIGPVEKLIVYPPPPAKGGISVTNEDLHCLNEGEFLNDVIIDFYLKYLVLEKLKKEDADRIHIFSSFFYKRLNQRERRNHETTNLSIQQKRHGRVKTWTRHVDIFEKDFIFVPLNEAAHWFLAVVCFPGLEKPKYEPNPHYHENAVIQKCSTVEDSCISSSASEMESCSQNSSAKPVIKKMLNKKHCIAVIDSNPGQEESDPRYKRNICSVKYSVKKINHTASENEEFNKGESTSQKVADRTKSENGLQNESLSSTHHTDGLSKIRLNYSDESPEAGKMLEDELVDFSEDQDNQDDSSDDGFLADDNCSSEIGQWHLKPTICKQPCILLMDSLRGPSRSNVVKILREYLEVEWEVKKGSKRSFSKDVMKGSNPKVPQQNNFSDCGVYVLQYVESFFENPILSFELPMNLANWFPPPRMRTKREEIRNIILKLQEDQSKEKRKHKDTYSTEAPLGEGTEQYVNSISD
SENP8 block-1 – SENP8 protease inhibitors, primary screen, biochemical, luminescence; purified SENP8, Z-RLRGG-aminoluciferin cleavage; Sentrin-specific protease 8 (Homo sapiens), Q96LD8; hit rate 1.2% among 330,000; inhibition, % at 10 µM; in the data active means inhibition above about 50%
SENP1 inh – human SENP1 catalytic domain inhibitors, primary screen, biochemical, FRET, uHTS. recombinant SENP1 catalytic domain, CyPet-SUMO1-YPet FRET cleavage. hit rate 0.21% among 360,000. AID 624204, 2012. inhibition, % at 10 µM;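 active means inhibition at least 30% at 10 µM, raw YFP signal under a set limit, fluorescence ratio 0.5 to 1.5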;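 further: 0% = enzyme with DMSO and 100% = no enzyme wells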
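Test system: hSENP1 catalytic domain, recombinant; Amount: 20 pM final SENP1 enzyme; Medium: Tris pH 8 buffer plus EDTA, NaCl, BME, BSA, NP40, catalase; Schedule: 50 min enzyme reaction, room temperature, light-protected; Technique: FRET fluorescence in CFP and YFP emission channels; Controls: no-enzyme wells low, DMSO-plus-enzyme wells high control.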
SENP8 block-2 – human SENP8 protease inhibitors, primary screen, biochemical, fluorescence, Nedd8 protein substrate, uHTS. Sentrin-specific protease 8 (Homo sapiens), Q96LD8. recombinant SENP8. inhibition, % at 20 µM. hit rate 0.64% among 360,000. AID 602440, 2012; in the data active means inhibition mostly above about 40%, no sharp cut-off; inactive means mostly below about 27%
SENP7 inh – SENP7 protease inhibitors, primary screen, biochemical, luminescence, uHTS; Sentrin-specific protease 7 (Homo sapiens), Q9BQF6; recombinant SENP7, Z-RLRGG-aminoluciferin luminescence, 40 min; inhibition, % at 5 µM; hit rate 1.5% among 330,000; AID 434973, 2010;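 active means inhibition above about 50% at the single test dose, limit read from the data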;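 further: plate controls were DMSO with enzyme for no effect and no enzyme buffer wells for full effect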
CendR NRP1 mod – modulators of CendR peptide binding to NRP-1, primary screen, biochemical, fluorescence polarization, uHTS | Neuropilin-1 (Homo sapiens), O14786 | FAM-RPARPAR peptide binding to NRP-1 | inhibition, % at 25 µM | hit rate 0.85% among 360,000 | AID 602438, 2012;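 active means inhibition or corrected inhibition above about 18%, plus a signal ratio from 0.5 to 1.5, limit read from the data, passing the limit was not always enough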
The depositor's hits bear a star; nt = no result shown.

SMILES	SENP6 block	SENP8 block-1	SENP1 inh	SENP8 block-2	SENP7 inh	CendR NRP1 mod
CCCN(C(=O)CSc1cc(-c2ccccc2)c2ccc(OC)cc2n1)C1CCS(=O)(=O)C1 (stereo unspecified)	-7	-7	0	-39	-11	-6
COC(=O)C[C@H]1CC[C@H](NC(=O)Nc2ccccc2)[C@@H](CO)O1	nt	nt	2	20	nt	-6
FC(F)(F)c1ccc2c(c1)C1C=CCC1C(c1ccncc1)N2 (stereo unspecified)	nt	nt	-22	44*	nt	-36
Cc1ccc(/C=N/NC(=O)c2ccc(Br)o2)s1	14	-5	-2	-18	-3	8
O=C1/C(=C/c2ccccc2[N+](=O)[O-])COc2ccccc21	-4	-11	0	5	-7	-3
COc1ccc(-n2c(C)cc(SC)c(C(C)=O)c2=S)cc1	0	3	4	15	6	-14
Cc1cccc2c(N=Nc3ccc(S(=O)(=O)Nc4cccc(Cl)c4)cc3[N+](=O)[O-])c(O)[nH]c12	-5	-11	4	47*	0	3
Cc1ccccc1/C=N/NC(=O)c1sccc1C	96*	95*	6	3	99*	-3
O=S1(=O)C[C@@H](O)[C@@H](Nc2ccccc2)C1	-1	3	-1	23	7	-14
Cc1ccc(NCc2ccccc2O)cc1	19	-6	1	15	18	-4
CC1(C(=O)Nc2cccc3ccccc23)CCN1C(=O)C1(c2ccccc2)CCCC1 (stereo unspecified)	nt	nt	0	23	nt	-6
CCCCCCCCCCCC1=C(O)C(=O)C=C(O)C1=O	nt	nt	4	46*	nt	-46
CN1CCN(c2ccccc2NC(=O)c2ccc(-c3cccc([N+](=O)[O-])c3)o2)CC1	nt	nt	3	22	nt	45*
O=C(c1ccc(C(F)(F)F)cc1)N1CCC(=O)N(C(CO)Cc2ccccc2)CC1 (stereo unspecified)	-5	0	4	11	8	26*
Cc1ccc(Cc2c(C3CCCCC3)nc3c4ccccc4ccn23)cc1	nt	nt	-13	-96	nt	-44
c1ccc(Sc2cnc3ccccc3n2)cc1	5	-11	0	11	-12	-1
O=C(NC1(C(F)(F)F)NC(=O)N(Cc2ccccc2)C1=O)c1cccnc1 (stereo unspecified)	-5	-1	2	18	4	41*
CCN(C[C@H]1N[C@@](CC)(C(=O)OC)[C@H]2C(=O)N(C)C(=O)[C@@H]12)S(=O)(=O)c1ccc(-c2ccccc2)cc1	-14	5	2	5	-11	-4
Nc1[nH]n2c(=O)c3c(nc2c1N=Nc1ccc(Cl)cc1)CCCC3	16	9	5	45*	14	-15
Cc1ccc(N2C(=O)NC(NS(=O)(=O)c3ccc(C)cc3)(C(F)(F)F)C2=O)cc1 (stereo unspecified)	-15	-4	2	7	5	9
CC1CCCN(C(=O)COC(=O)c2cc(Br)ccc2O)C1 (stereo unspecified)	-7	-17	0	-43	-4	-4
Cc1cc2nn(-c3ccc(Cl)cc3)nc2cc1N	9	9	-23	-289	4	-3
COc1ccc(OC)c(S(=O)(=O)N(C)CC(=O)N2CCN(c3cccc(Cl)c3)CC2)c1	-4	-3	1	26	2	19*
COc1ccc(CCC(=O)N2CCCC(Nc3ccc(OC)cc3)C2)cc1 (stereo unspecified)	3	2	1	4	-1	-49
N#C/C(=C\c1ccc(O)c(O)c1)C(=O)c1ccc(O)c(O)c1	83*	81*	3	11	45	-144
O=C(Nc1ccc2c(c1)Cc1ccccc1-2)c1cccnc1	4	0	0	-3	13	20*
CCN1C(=O)[C@H]2[C@@H](c3ccc(C(F)(F)F)cc3)N[C@]3(CCCN(CC4CCCCC4)C3=O)[C@H]2C1=O	nt	nt	-3	17	nt	-5

Bioassay records as filed in PubChem BioAssay.
